# Measured values as given in ChEMBL document CHEMBL4818983, “Structure-activity relationship and hypoglycemic activity of tricyclic matrines with advantage of treating diabetic nephropathy” (Eur J Med Chem, 2020).
# Calls of active or inactive are those of the source. The rule behind the calls is not given here.
# What was measured:
# Mus musculus [1] = test: Antidiabetic activity in KK-Ay mouse assessed as effect on LDL level at 100 mg/kg, po […] by ELISA (reference value: 1.11 +/- 0.24 mM); assay type: functional
# [2] = Acute toxicity in Kunming mouse assessed as effect on blood GPT level at 250 to 1000 mg/kg, po administered as single dose measured for 7 days; assay type: organism-based; conditions: in vivo, 168 h, dose 250-1000 mg/kg, time 7 day
# Summary of the method: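 Kunming mice each received one oral dose at 250, 500, 750 or 1000 mg·kg^-1 and were closely monitored for 7 days. At the end, blood was sampled and GOT, GPT, BUN and CRE were measured […] as liver and kidney function markers.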
# Mus musculus [3] = test: Antidiabetic activity in KK-Ay mouse assessed as effect on serum Creatinine level at 100 mg/kg, po for 24 hrs by ELISA (reference value: 124 +/- 35.1 uM); assay type: functional
# Mus musculus [4] = test: Anti-diabetic activity in overnight fasted diabetic KK-Ay mouse assessed as reduction in blood glucose AUC at 50 to 100 mg/kg, po measured after 35 days by oral glucose tolerance test; assay type: functional, organism-based; conditions: dose 50-100 mg/kg, time 35.0 day
# Summary of the method: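 KK-Ay mice orally treated with 50 or 100 mg/kg compound or 5 mg/kg rosiglitazone, C57BL/6J as normal controls. After 35 days of treatment, oral glucose tolerance test and insulin tolerance test run. Blood glucose plotted against time, AUC calculated. Mean ± SD, 8-9 mice per group.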
# [5] = Effect on high fat diet-fed KK-Ay mouse model of obesity and diabetes assessed as total body weight gain at 50 mg/kg, po (reference value: 43.5 +/- 5.24 g); assay type: ADME, organism-based; conditions: in vivo
# Summary of the method: (§1)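 KK-Ay mice on lipogenic diet, with C57BL/6J mice as normal controls, dosed orally at 50 or 100 mg/kg (test) or 5 mg/kg (RGZ). Food intake (g/day), water intake (mL/day) and body weight recorded before and after treatment; body weight gain calculated. Mean±SD, 8-9 mice per group.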
# [6] = Effect on high fat diet-fed KK-Ay mouse model of obesity and diabetes assessed as food intake at 100 mg/kg, po (reference value: 5.67 +/- 0.55 g/day); assay type: ADME, organism-based; conditions: in vivo; summary of the method: as §1
compound,measurement,setting,value
CCCC[C@@H]1[C@H]2CCCN3CCC[C@@H](CN1S(=O)(=O)c1ccc(C(F)(F)F)cc1)[C@@H]23,Activity,Mus musculus [1],0.82 mM
same,Activity,[2],Non-Toxic
same,Activity,Mus musculus [3],70.4 µM
same,Activity,Mus musculus [4],Active
same,Activity,[5],3.52 g
same,Activity,[6],5.28 g/day
